Results: ChEMBL document CHEMBL4118021, “Studies of TAK1-centered polypharmacology with novel covalent TAK1 inhibitors” (Bioorg Med Chem, 2017)
One block for each compound: values may come before it. The source made the active and inactive calls. The calls are words filed in the database; no cut-off is given here.

Tests used:
[1] = biological target: Lysine--tRNA ligase (Homo sapiens) (UniProt Q15046); test: Binding affinity to KARS in human NCI-H358 cells at 1 uM by mass spectrometry based pull down assay; assay type: cell-based
[2] = biological target: X antigen family member 1 (Homo sapiens) (UniProt Q9HD64); test: Binding affinity to XAGE1B in human NCI-H23 cells at 1 uM by mass spectrometry based pull down assay; assay type: cell-based
[3] = biological target: Elongation factor 1-gamma (Homo sapiens) (UniProt P26641); test: Binding affinity to EEF1G in human NCI-H358 cells at 1 uM by mass spectrometry based pull down assay; assay type: cell-based
[4] = biological target: Calponin-2 (Homo sapiens) (UniProt Q99439); test: Binding affinity to CNN2 in human NCI-H358 cells at 1 uM by mass spectrometry based pull down assay; assay type: cell-based
[5] = biological target: Proteasome activator complex subunit 3 (Homo sapiens) (UniProt P61289); test: Binding affinity to PSME3 in human NCI-H23 cells at 1 uM by mass spectrometry based pull down assay; assay type: cell-based
[6] = biological target: Kelch-like ECH-associated protein 1 (Homo sapiens) (UniProt Q14145); test: Binding affinity to KEAP1 in human NCI-H358 cells at 1 uM by mass spectrometry based pull down assay; assay type: cell-based
[7] = biological target: Heterogeneous nuclear ribonucleoprotein H2 (Homo sapiens) (UniProt P55795); test: Binding affinity to HNRNPH2 in human NCI-H23 cells at 1 uM by mass spectrometry based pull down assay; assay type: cell-based
[8] = biological target: Actin-related protein 2/3 complex subunit 5 (Homo sapiens) (UniProt O15511); test: Binding affinity to ARPC5 in human NCI-H23 cells at 1 uM by mass spectrometry based pull down assay; assay type: cell-based
[9] = biological target: Cyclin-G-associated kinase (Homo sapiens) (UniProt O14976); test: Binding affinity to GAK in human NCI-H23 cells at 1 uM by mass spectrometry based pull down assay; assay type: cell-based
[10] = biological target: T1, Serine/threonine-protein kinase Nek9 (Homo sapiens) (UniProt Q8TD19); test: Binding affinity to NEK9 in human NCI-H358 cells at 1 uM by mass spectrometry based pull down assay; assay type: cell-based
T1 sequence (whole entry): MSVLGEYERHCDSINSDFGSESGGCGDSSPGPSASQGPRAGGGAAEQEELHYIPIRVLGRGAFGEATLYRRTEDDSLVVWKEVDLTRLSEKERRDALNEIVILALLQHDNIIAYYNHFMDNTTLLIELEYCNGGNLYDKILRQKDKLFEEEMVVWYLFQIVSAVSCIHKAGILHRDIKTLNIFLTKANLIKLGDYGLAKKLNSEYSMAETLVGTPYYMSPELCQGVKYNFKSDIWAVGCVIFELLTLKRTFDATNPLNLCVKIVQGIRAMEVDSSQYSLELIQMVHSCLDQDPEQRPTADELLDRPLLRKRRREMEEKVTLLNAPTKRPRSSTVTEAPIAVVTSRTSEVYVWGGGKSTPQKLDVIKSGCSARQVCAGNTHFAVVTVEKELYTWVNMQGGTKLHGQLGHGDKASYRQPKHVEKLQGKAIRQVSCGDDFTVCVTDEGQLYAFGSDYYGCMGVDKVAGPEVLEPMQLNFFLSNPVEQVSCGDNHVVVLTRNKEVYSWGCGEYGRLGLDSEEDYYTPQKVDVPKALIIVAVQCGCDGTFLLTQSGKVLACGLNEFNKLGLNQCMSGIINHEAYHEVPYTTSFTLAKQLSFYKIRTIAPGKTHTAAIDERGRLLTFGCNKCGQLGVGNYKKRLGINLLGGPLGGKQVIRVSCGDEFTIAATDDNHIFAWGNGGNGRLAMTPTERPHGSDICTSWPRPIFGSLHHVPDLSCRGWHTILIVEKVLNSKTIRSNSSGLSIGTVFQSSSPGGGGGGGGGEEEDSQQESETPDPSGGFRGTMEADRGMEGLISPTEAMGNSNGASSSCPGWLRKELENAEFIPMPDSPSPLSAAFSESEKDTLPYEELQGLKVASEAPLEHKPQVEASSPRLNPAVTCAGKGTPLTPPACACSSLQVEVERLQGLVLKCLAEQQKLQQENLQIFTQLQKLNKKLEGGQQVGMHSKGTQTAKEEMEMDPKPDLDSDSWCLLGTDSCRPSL

[11] = biological target: Deoxyuridine 5'-triphosphate nucleotidohydrolase, mitochondrial (Homo sapiens) (UniProt P33316); test: Binding affinity to DUT in human NCI-H358 cells at 1 uM by mass spectrometry based pull down assay; assay type: cell-based
[12] = biological target: HCLS1-associated protein X-1 (Homo sapiens) (UniProt O00165); test: Binding affinity to HAX1 in human NCI-H358 cells at 1 uM by mass spectrometry based pull down assay; assay type: cell-based
[13] = biological target: Protein disulfide-isomerase (Homo sapiens) (UniProt P07237); test: Binding affinity to P4HB in human NCI-H358 cells at 1 uM by mass spectrometry based pull down assay; assay type: cell-based
[14] = biological target: MAP kinase-activated protein kinase 5 (Homo sapiens) (UniProt Q8IW41); test: Binding affinity to MAPKAPK5 in human NCI-H358 cells at 1 uM by mass spectrometry based pull down assay; assay type: cell-based
[15] = biological target: 14-3-3 protein gamma (Homo sapiens) (UniProt P61981); test: Binding affinity to YWHAG in human NCI-H23 cells at 1 uM by mass spectrometry based pull down assay; assay type: cell-based
[16] = biological target: Reticulon-4 (Homo sapiens) (UniProt Q9NQC3); test: Binding affinity to RTN4 in human NCI-H23 cells at 1 uM by mass spectrometry based pull down assay; assay type: cell-based
Vinculin (Homo sapiens) = Vinculin (Homo sapiens) (UniProt P18206); test: Binding affinity to VCL in human NCI-H358 cells at 1 uM by mass spectrometry based pull down assay; assay type: cell-based
Caprin-1 (Homo sapiens) = Caprin-1 (Homo sapiens) (UniProt Q14444); test: Binding affinity to CAPRIN1 in human NCI-H358 cells at 1 uM by mass spectrometry based pull down assay; assay type: cell-based
[17] = biological target: Acidic leucine-rich nuclear phosphoprotein 32 family member B (Homo sapiens) (UniProt Q92688); test: Binding affinity to ANP32B in human NCI-H23 cells at 1 uM by mass spectrometry based pull down assay; assay type: cell-based
[18] = biological target: Serine/threonine-protein kinase MARK1 (Homo sapiens) (UniProt Q9P0L2); test: Inhibition of MARK1 in human SKCO1 cells at 1 uM after 4 hrs using biotin labeled EVAVKIIDK probe by mass-spectrometric analysis relative to control; assay type: cell-based
[19] = biological target: Serine/threonine-protein kinase TBK1 (Homo sapiens) (UniProt Q9UHD2); test: Inhibition of TBK1 in human SKCO1 cells at 1 uM after 4 hrs using biotin labeled DIKPGNIMR probe by mass-spectrometric analysis relative to control; assay type: cell-based
[20] = biological target: Platelet-derived growth factor receptor beta (Homo sapiens) (UniProt P09619); test: Inhibition of human PDGFRB (582 to 1009 residues) expressed in bacterial expression system assessed as enzyme activity at 10 uM by KINOMEScan assay relative to control; parameters: scale not given: the % may be the effect or the level left
In short: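 In vitro ATP-site competition binding assay across a panel of 456 kinases, with compound tested at 1 and 10 μM.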

NCI-H23 = test: Antiproliferative activity against human NCI-H23 cells harboring KRAS G12C mutant at; assay type: functional, cell-based

Caprin-1 (Homo sapiens), sequence (Q14444 whole entry): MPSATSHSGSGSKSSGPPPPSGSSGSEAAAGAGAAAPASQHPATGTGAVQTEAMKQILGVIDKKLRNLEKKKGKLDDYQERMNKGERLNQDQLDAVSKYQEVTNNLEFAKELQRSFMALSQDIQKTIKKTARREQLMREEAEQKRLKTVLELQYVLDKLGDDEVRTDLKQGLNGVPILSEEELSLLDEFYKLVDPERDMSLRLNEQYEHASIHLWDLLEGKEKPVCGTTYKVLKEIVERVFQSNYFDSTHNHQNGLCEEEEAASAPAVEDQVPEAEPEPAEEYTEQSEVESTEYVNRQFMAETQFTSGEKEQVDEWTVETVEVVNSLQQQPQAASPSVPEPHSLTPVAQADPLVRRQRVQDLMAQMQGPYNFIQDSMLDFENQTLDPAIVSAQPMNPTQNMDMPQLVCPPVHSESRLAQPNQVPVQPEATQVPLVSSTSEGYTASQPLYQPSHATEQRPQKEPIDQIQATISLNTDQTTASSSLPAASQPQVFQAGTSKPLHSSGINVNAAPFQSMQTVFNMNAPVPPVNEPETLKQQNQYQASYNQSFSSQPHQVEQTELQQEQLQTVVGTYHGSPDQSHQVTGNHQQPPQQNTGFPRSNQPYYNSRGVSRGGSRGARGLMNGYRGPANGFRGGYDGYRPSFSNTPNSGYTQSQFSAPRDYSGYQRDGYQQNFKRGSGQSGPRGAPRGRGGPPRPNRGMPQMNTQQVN
Acidic leucine-rich nuclear phosphoprotein 32 family member B (Homo sapiens), sequence (Q92688 whole entry): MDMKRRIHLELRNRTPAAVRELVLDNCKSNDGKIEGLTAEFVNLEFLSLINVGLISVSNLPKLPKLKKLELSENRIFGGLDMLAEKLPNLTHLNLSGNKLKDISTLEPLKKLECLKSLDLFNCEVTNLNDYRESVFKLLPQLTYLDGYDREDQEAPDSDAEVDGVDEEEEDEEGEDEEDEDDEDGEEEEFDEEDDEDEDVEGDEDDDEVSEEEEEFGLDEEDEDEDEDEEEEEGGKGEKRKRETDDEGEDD
Serine/threonine-protein kinase MARK1 (Homo sapiens), sequence (Q9P0L2 whole entry, looked up): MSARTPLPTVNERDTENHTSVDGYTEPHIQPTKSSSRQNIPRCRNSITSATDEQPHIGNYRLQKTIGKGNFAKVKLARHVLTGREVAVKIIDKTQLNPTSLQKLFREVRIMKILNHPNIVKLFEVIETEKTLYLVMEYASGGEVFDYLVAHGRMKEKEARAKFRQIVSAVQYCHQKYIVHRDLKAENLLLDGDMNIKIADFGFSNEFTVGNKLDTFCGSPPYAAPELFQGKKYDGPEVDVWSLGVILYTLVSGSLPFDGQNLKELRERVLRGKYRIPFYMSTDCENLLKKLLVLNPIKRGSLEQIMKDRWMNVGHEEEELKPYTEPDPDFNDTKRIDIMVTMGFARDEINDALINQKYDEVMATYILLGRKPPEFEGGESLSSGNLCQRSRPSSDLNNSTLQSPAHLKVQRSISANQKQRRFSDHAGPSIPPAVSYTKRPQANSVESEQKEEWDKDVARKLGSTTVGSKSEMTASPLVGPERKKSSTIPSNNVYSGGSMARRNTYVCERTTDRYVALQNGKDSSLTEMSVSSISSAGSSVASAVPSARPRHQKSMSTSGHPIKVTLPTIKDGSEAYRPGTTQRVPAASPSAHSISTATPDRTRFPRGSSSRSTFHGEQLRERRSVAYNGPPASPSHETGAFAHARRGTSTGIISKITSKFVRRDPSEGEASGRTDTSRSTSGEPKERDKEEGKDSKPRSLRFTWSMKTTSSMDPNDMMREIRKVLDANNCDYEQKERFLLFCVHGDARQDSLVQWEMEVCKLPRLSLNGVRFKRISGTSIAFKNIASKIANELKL
Elongation factor 1-gamma (Homo sapiens), sequence (P26641 whole entry): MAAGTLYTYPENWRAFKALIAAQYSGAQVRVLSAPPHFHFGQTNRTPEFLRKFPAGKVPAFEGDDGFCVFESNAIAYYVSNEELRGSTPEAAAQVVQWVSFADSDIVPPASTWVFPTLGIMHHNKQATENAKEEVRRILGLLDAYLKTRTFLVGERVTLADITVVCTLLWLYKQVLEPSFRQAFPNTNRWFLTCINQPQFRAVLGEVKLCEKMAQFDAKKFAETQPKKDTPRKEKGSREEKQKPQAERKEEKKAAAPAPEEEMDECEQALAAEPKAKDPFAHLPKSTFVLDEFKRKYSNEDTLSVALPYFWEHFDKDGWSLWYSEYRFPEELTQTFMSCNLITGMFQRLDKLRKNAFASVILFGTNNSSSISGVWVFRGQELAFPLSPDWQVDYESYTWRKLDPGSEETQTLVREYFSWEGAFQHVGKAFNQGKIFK
Calponin-2 (Homo sapiens), sequence (Q99439 whole entry): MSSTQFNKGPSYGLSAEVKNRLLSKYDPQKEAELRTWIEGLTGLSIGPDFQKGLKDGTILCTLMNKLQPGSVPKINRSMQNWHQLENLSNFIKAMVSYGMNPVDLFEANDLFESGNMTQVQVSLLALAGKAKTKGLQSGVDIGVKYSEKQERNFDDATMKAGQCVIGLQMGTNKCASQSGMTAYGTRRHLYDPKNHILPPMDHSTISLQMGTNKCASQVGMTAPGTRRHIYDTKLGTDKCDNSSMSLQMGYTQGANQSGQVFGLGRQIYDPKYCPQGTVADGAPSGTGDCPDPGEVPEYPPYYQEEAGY
Vinculin (Homo sapiens), sequence (P18206 whole entry): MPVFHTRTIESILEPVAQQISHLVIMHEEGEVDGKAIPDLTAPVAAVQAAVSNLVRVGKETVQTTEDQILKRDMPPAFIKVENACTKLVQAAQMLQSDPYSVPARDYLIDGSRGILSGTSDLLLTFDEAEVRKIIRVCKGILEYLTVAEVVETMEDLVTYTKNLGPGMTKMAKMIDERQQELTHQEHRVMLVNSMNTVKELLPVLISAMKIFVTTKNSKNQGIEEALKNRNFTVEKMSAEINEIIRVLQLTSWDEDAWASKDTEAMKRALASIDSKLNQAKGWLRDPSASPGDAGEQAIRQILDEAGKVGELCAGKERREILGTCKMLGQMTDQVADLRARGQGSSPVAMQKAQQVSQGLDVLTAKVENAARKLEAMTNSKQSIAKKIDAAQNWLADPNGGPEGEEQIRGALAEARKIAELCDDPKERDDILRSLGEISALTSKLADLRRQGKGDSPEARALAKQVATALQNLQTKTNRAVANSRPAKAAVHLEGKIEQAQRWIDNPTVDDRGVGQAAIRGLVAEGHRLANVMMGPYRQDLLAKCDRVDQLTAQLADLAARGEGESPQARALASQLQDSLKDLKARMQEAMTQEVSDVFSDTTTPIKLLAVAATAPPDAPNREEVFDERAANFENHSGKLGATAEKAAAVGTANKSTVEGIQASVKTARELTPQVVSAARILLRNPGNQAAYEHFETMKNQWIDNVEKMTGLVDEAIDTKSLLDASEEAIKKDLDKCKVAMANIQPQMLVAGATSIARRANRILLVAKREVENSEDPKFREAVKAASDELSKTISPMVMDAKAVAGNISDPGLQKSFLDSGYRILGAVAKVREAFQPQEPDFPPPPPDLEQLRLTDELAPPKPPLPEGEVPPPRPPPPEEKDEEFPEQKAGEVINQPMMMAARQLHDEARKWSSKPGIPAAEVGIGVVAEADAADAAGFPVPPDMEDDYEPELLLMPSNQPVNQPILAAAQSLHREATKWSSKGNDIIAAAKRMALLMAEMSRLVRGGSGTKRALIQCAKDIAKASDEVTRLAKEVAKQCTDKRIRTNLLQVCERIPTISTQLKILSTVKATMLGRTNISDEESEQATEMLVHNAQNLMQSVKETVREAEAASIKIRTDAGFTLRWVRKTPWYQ
Heterogeneous nuclear ribonucleoprotein H2 (Homo sapiens), sequence (P55795 whole entry): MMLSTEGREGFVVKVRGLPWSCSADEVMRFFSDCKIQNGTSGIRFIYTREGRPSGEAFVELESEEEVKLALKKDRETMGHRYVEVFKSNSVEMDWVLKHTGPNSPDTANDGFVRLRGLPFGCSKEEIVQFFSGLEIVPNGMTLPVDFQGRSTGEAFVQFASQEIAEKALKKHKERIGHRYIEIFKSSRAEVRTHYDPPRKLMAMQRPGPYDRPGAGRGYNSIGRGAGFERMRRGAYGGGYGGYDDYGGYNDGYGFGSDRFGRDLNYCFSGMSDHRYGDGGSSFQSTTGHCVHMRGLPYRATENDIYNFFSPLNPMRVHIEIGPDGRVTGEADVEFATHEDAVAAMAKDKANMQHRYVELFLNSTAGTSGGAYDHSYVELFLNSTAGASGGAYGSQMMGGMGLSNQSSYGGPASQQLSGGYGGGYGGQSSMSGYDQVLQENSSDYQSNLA
Proteasome activator complex subunit 3 (Homo sapiens), sequence (P61289 whole entry, one chain of several): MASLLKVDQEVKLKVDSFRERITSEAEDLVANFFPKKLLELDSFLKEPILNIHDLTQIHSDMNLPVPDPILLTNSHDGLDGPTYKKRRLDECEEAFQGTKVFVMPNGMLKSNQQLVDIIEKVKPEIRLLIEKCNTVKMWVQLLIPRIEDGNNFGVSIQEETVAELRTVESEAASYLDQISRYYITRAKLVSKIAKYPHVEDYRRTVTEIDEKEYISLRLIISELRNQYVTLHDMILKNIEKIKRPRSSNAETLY
X antigen family member 1 (Homo sapiens), sequence (Q9HD64 whole entry): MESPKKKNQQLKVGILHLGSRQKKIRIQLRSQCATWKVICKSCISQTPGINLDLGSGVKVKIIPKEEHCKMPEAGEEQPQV
MAP kinase-activated protein kinase 5 (Homo sapiens), sequence (Q8IW41 whole entry): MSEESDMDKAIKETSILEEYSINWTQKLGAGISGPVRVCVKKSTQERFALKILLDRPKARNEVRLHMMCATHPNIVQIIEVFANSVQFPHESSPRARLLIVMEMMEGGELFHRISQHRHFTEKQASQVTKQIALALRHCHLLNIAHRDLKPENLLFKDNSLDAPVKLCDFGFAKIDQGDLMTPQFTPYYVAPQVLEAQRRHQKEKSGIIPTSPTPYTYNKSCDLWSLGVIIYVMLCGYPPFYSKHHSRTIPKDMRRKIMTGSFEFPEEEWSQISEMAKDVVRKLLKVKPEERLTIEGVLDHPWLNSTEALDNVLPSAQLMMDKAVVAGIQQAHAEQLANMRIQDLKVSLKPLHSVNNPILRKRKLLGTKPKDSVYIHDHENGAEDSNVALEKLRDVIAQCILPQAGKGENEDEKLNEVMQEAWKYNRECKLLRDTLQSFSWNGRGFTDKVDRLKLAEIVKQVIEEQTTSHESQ

Activity [1]: Active
Activity [2]: Active
Activity [3]: Active
Activity [4]: Active
Activity [5]: Active
Activity [6]: Active
Activity [7]: Active
Activity [8]: Active
Activity [9]: Active
Activity [11]: Active
Activity [12]: Active
Activity [13]: Active
Activity [14]: Active
Activity [15]: Active
Activity [16]: Active
Activity (Vinculin (Homo sapiens)): Active
Activity (Caprin-1 (Homo sapiens)): Active
Activity [17]: Active
Structure (SMILES): C=CC(=O)Nc1ccccc1Nc1nc(Nc2ccc(N3CCN(CCOCCOCCOCCNC(=O)CCCC[C@@H]4SC[C@@H]5NC(=O)N[C@@H]54)CC3)cc2)ncc1Cl
Activity [10]: Active

Structure (SMILES): C=CC(=O)Nc1ccccc1Nc1nc(Nc2ccc(N3CCN(C)CC3)cc2)ncc1Cl
inhibition [18]: -5.7%
inhibition [19]: 59.3%

Structure (SMILES): COc1cc(O)c2c(c1)/C=C/C[C@H](O)[C@H](O)C(=O)/C=C\C[C@H](C)OC2=O
Activity [20]: 0.05%
Activity (NCI-H23): Active
